Test results: ChEMBL document CHEMBL1126179, “Synthesis and anti-HIV activity of isonucleosides” (J Med Chem, 1992)

Columns and labels:
[1] = In vitro effective dose which provides 50% protection of ATH-8 cells against the cytopathic effect of HIV; assay type: functional; conditions: Homo sapiens, read-out: ED50 (the source's name)
Method in brief: (§1)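 ATH-8 cells infected with HIV-1 (HTLV-III_B strain) and read as the dose giving 50% protection against viral cytopathic effect. Reported as a range from ≥3 experiments, each including a standard such as AZT.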

[2] = In vitro cytotoxicity against uninfected ATH-8 (human T-cell) cell line.; assay type: functional; conditions: read-out: CD50 (the source's name)
Method in brief: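 Uninfected ATH-8 cells; the value is the dose that reduces viability by 50%. Concentrations tested up to […].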

[3] = test system: Human immunodeficiency virus 1; experiment: Concentration required to inhibit HIV replication by 50%; assay type: functional, organism-based
Method in brief: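 Human PBM from a normal donor, isolated by Ficoll-Hypaque and stimulated with PHA (5 μg/mL) for 24 h in RPMI 1640/15% FBS/IL-2. Cells plated at 5 × 10⁵ per well and infected with 20 TCID₅₀ of AZT-resistant patient isolate HIV-1 ERS 205pre, with drug added. Incubated at 37 °C for 7 days; half the medium and drug replaced on day 4. Day-7 supernatant p24 gag measured by radioimmunoassay.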

[4] = In vitro effective dose which provides 50% protection of ATH-8 cells against the cytopathic effect of HIV; range 5-15 uM; assay type: functional; conditions: Homo sapiens, read-out: ED50 (the source's name); method in brief: as §1
[5] = In vitro effective dose which provides 50% protection of ATH-8 cells against the cytopathic effect of HIV; Range 5-10 uM; assay type: functional; conditions: Homo sapiens, read-out: ED50 (the source's name)
[6] = In vitro effective dose which provides 50% protection of ATH-8 cells against the cytopathic effect of HIV; range 5-10 uM; assay type: functional; conditions: Homo sapiens, read-out: ED50 (the source's name)
[7] = In vitro effective dose which provides 50% protection of ATH-8 cells against the cytopathic effect of HIV; range 10-50 uM; assay type: functional; conditions: Homo sapiens, read-out: ED50 (the source's name); method in brief: as §1

SMILES	EC50 [1] [µM]	CC50 [2] [µM]	IC50 [3] [µM]	also measured
OC[C@H]1C[C@@H](n2cnc3c(O)ncnc32)CO1	> 100	> 100		
Nc1ncnc2c1ncn2[C@H]1CO[C@@H](CO)C1		> 100	8.2	EC50 [4]: 5 µM
Nc1nc(O)c2ncn([C@H]3CC[C@@H](CO)O3)c2n1		> 200		EC50 [5]: 5 µM
Nc1ncnc2c1ncn2[C@H]1CC[C@@H](CO)O1		> 200		EC50 [6]: 5 µM
Cc1cn([C@H]2CO[C@@H](CO)C2)c(=O)[nH]c1=O	> 100	> 100		
Nc1nc(O)c2ncn([C@H]3CO[C@@H](CO)C3)c2n1		> 500	17.5	EC50 [7]: 10 µM
O=c1[nH]cnc2c1ncn2[C@H]1CC[C@@H](CO)O1 [DIDANOSINE]			1.28	
Nc1ccn([C@H]2CO[C@@H](CO)C2)c(=O)n1	> 100	> 100		
